# Experimental data from different studies.
# Compare with care: the assays were run in different laboratories.
# EPHX2: Bifunctional epoxide hydrolase 2 (EPHX2, Homo sapiens, UniProt P34913)
# ESR2: Estrogen receptor beta (ESR2, Homo sapiens, UniProt Q92731)
# Dhodh: Dihydroorotate dehydrogenase (quinone), mitochondrial (Dhodh, Mus musculus, UniProt O35435)
SMILES,target,assay,endpoint,value
C[S+]([O-])CCCCN=C=S (stereo not drawn),EPHX2,"enzyme activity, inhibitor, fluorescence",IC50,3.65 µM
Oc1ccc2c3c(cnc2c1)-c1ccc(C(F)(F)F)cc1O[C@@H]3c1ccc(OCCN2CC(CF)C2)cc1,ESR2,"ligand displacement, radioligand",Ki,0.00011 µM
C[C@H]1CCC[C@@]2(C)CCCC[C@]12O,"OR11A1 (Homo sapiens, UniProt Q9GZK7)","cAMP, agonist, luciferase",EC50,28 µM
O=C(Nc1ccc(-c2cccc3ncccc23)cc1)C1CCN(S(=O)(=O)c2ccccc2Cl)CC1,EPHX2,"enzyme activity, inhibitor, fluorescence",IC50,0.0017 µM
C=CCN=C=S,EPHX2,"enzyme activity, inhibitor, fluorescence",IC50,11.6 µM
CC[C@@](N)(c1cnc(C(F)(F)F)c(Cl)c1)c1c2ncn(C3CC3)c(=O)c2nn1C,Dhodh,"enzyme activity, inhibitor, absorbance",IC50,6.7 µM
O=C1CC[C@H](N2Cc3cc(N4CCN(CC5CCN(c6ccc([C@@H]7c8ccc(O)cc8CC[C@@H]7c7ccccc7)cc6)CC5)CC4)ccc3C2=O)C(=O)N1,ESR2,"ligand displacement, radioligand",IC50,0.005 µM
O=c1c(O)c(-c2ccc(O)c(O)c2)oc2cc(O)ccc12,"Dual specificity mitogen-activated protein kinase kinase 4 (MAP2K4, Homo sapiens, UniProt P45985)","enzyme activity, inhibitor, ADP detection",IC50,2.9 µM
N[C@@H](Cc1ccccc1)C(=O)O,"Intestinal-type alkaline phosphatase (ALPI, Bos taurus, UniProt P19111)","enzyme activity, inhibitor",IC50,78.4 µM
O=C(Nc1ccc(-c2ccc3ncccc3c2)cc1)C1CCN(S(=O)(=O)c2ccccc2Cl)CC1,EPHX2,"enzyme activity, inhibitor, fluorescence",IC50,0.0054 µM
Cn1nc2c(=O)n(C3CC3)ncc2c1[C@](O)(c1cnc(C(F)(F)F)c(Cl)c1)C(F)(F)F,Dhodh,"enzyme activity, inhibitor, absorbance",IC50,> 30 µM
C[C@@H]1O[C@@H](O[C@@H]2[C@@H](O)[C@H](OCCc3ccc(O)c(O)c3)O[C@H](CO)[C@H]2OC(=O)/C=C/c2ccc(O)c(O)c2)[C@H](O)[C@H](O)[C@H]1O,"Aldo-keto reductase family 1 member B1 (AKR1B1, Homo sapiens, UniProt P15121)","enzyme activity, inhibitor",IC50,1.17 µM
